Drawing on ChEMBL document CHEMBL1136324, “The total synthesis of an aurone isolated from Uvaria hamiltonii: aurones and flavones as anticancer agents” (Bioorg Med Chem Lett, 2003), this text covers IC50 and Activity for 17 compounds.

Experiment [1] concerns K562. As to the kind of experiment: Inhibitory activity against K562 human chronic myelogenous leukemia cell line using MTT assay after 5 days incubation of the compound. The settings on record: K562, 120 h. Type of experiment: functional, cell-based. The method, boiled down: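 K562 cells exposed to drug for 5 days at 37 °C; growth read by MTT assay. IC50 taken as concentration giving 50% inhibition of cell growth.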

For a further experiment, the target named is Tubulin alpha chain (Sus scrofa, UniProt P02550). Description: Concentration that cause a 50% inhibition in tubulin assembly as measured by an increase in turbidity using microtubule assembly assay.
Tubulin alpha chain, sequence (P02550 whole entry, looked up): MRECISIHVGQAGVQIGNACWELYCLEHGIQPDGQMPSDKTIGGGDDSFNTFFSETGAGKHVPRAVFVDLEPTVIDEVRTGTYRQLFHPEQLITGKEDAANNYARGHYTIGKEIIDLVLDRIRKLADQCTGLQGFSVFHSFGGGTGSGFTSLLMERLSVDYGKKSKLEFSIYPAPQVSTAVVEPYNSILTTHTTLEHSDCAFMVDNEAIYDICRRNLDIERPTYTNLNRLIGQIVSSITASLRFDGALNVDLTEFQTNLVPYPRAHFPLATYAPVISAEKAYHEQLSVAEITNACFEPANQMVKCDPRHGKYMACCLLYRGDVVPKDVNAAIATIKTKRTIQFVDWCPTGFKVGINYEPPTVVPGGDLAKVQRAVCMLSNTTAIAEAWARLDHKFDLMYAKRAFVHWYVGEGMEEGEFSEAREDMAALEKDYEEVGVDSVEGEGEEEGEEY
The subject of experiment [2] is K562. As to the kind of experiment: Effect on S phase of the cell cycle by flow cytometry. Type of experiment: functional, Homo sapiens. The method, boiled down:
(§1)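 Cell-cycle phase distribution measured by flow cytometry in drug-treated cells, compared with untreated control.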

Experiment [3] has as its system K562. Description: Effect on G2/M phase of the cell cycle by flow cytometry. It counts as functional, Homo sapiens. The method, boiled down: as §1
In general terms: Flow cytometry measures light scatter and fluorescence of single cells or particles in a stream.

Experiment [4] has as its system K562. As to the kind of experiment: Effect on G0-G1 phase of the cell cycle by flow cytometry. It counts as functional, Homo sapiens. The method, boiled down: as §1
Another experiment deals with Tubulin (Sus scrofa, UniProt P02554+P02550). Description: Ability to inhibit the binding of [3H]colchicine to porcine tubulin. Type of experiment: protein assay.

Bounds are passed on as bounds.

As for `COc1ccc(/C=C2\Oc3cc(OC)c(OC)c(OC)c3C2=O)cc1`, the IC50 with K562 [1] is > 50 µM.
Regarding `COc1ccc(/C=C2\Oc3c(cc(OC)c(OC)c3OC)C2=O)cc1`, the half-inhibitory concentration (IC50) in the experiment with K562 [1] came to 0.15 µM.
Still for that read-out and setting: as for `COc1ccc(-c2cc(=O)c3cc(OC)c(OC)c(OC)c3o2)cc1`, the figure is 0.83 µM.
With `COc1cc2c(c(OC)c1OC)O/C(=C\c1ccc(O)c(O)c1)C2=O`, the half-inhibitory concentration (IC50) in the experiment with K562 [1] was 9.7 µM; at Tubulin alpha chain it was > 50 µM. In addition, the Activity in the experiment with K562 [2] was 16; with K562 [3], 39; in the experiment with K562 [4], 45.
On to `COc1ccc(-c2cc(=O)c3c(OC)c(OC)c(OC)cc3o2)cc1`, for which the half-inhibitory concentration (IC50) in the experiment with K562 [1] was 42 µM.
Consider `COc1ccc(-c2cc(=O)c3cc(OC)c(OC)c(OC)c3o2)cc1F`, for which the figures for the concentration for half-maximal inhibition (IC50) in the experiment on K562 [1] and on Tubulin alpha chain were 0.59 µM and > 50 µM, respectively.
Turning to `COc1ccc(-c2cc(=O)c3c(OC)c(OC)c(OC)cc3o2)cc1O`, the IC50 is 22 µM in the experiment with K562 [1] and > 50 µM against Tubulin alpha chain.
Take `COc1cc2c(c(OC)c1OC)O/C(=C\c1cc(F)c(OC)c(F)c1)C2=O`: the concentration for half-maximal inhibition (IC50) with K562 [1] is 0.15 µM.
On to `COc1ccc(-c2cc(=O)c3c(OC)c(OC)c(OC)cc3o2)cc1F`, for which the 50% inhibitory concentration (IC50) in the experiment with K562 [1] and on Tubulin alpha chain was > 50 µM throughout.
In the case of `COc1cc2c(c(OC)c1OC)C(=O)/C(=C/c1ccc(O)c(O)c1)O2`, the IC50 is 12 µM with K562 [1] and > 50 µM against Tubulin alpha chain. For the same compound, the Activity in the experiment on K562 [2] is given as 18; in the experiment with K562 [3] it was 25; with K562 [4], 57.
For `COc1ccc(/C=C2\Oc3cc(OC)c(OC)c(OC)c3C2=O)cc1O`, the 50% inhibitory concentration (IC50) was 18 µM with K562 [1] and > 50 µM at Tubulin alpha chain.
With `COc1ccc(/C=C(\C)C(=O)c2cc(OC)c(OC)c(OC)c2)cc1O`, the results for the half-inhibitory concentration (IC50) in the experiment on K562 [1] and at Tubulin alpha chain were 0.0002 µM and 0.5 µM, respectively. Also, the figures for the Activity in the experiment on K562 [2], with K562 [3] and in the experiment with K562 [4] were 7, 83 and 10, respectively.
In the case of `COc1ccc(-c2cc(=O)c3cc(OC)c(OC)c(OC)c3o2)cc1O`, the IC50 was found to be 0.04 µM in the experiment with K562 [1], 40 µM on Tubulin and 25 µM against Tubulin alpha chain. Further, the Activity with K562 [2] is on record as 11; in the experiment on K562 [3], 38; in the experiment with K562 [4], 52.
Turning to `COc1cc2c(c(OC)c1OC)C(=O)/C(=C/c1cc(F)c(OC)c(F)c1)O2`, the IC50 in the experiment on K562 [1] was > 50 µM.
Regarding `COc1ccc(/C=C2\Oc3c(cc(OC)c(OC)c3OC)C2=O)cc1O`, the IC50 turned out to be 0.05 µM with K562 [1], 60 µM at Tubulin and 22 µM at Tubulin alpha chain. The Activity was found to be 14 with K562 [2], 69 in the experiment with K562 [3] and 17 in the experiment with K562 [4].
Take `COc1ccc(/C=C2\Oc3cc(OC)c(OC)c(OC)c3C2=O)cc1F`: the IC50 in the experiment on K562 [1] and at Tubulin alpha chain was > 50 µM in each case.
With `COc1ccc(/C=C2\Oc3c(cc(OC)c(OC)c3OC)C2=O)cc1F`, the half-inhibitory concentration (IC50) is 0.11 µM in the experiment with K562 [1] and > 50 µM at Tubulin alpha chain. The values for the Activity with K562 [2], in the experiment on K562 [3] and with K562 [4] were 11, 77 and 12, respectively.

By IC50 is commonly meant the concentration at which inhibition is half-maximal. Read a low IC50 as inhibition by little substance.
